UBC13 inh – UBC13 polyubiquitin chain formation inhibitors, primary screen, biochemical, TR-FRET, uHTS | inhibition, % at 20 µM | 330,000 tested, 0.47% active | AID 485273, 2010; in the data active = inhibition above about 45%, passing the limit was not always enough; inconclusive = no clear call, values can overlap the other calls
UBC9 SUMO inh – inhibitors of in vitro SUMOylation cascade, primary screen, biochemical, HTRF, uHTS; SUMO-conjugating enzyme UBC9 (Homo sapiens), P63279; HTRF SUMOylation assay, SAE1/SAE2 + UBC9; inhibition, % at 35 µM; 290,000 tested, 0.36% active; AID 2006, 2009; in the data active = inhibition above about 50%, passing the limit was not always enough; inconclusive = no clear call, values can overlap the other calls
Apaf1 inhib – inhibitors of human Apaf-1 apoptosome, primary screen, biochemical, DEVD-Rh110 fluorescence, uHTS. AID 489030, 2010. 330,000 tested, 0.71% active. Apoptotic protease-activating factor 1 (Homo sapiens), O14727. reconstituted apoptosome caspase-3 activity. inhibition, % at 20 µM; active = inhibition of at least 40% at 20 µM
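Material: reconstituted apoptosome with Apaf-1, cytochrome c, caspase-9, procaspase-3, dATP / Buffer or medium: pH 7.5 Hepes buffer with CHAPS, BSA, DTT / Also added: cytochrome c with DEVD-Rh110 / Schedule: compound with Apaf-1, dATP, procaspase-3 30 min, then 50 min reaction, room temperature / Technique: rhodamine 110 fluorescence at Ex 480/Em 540 nm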
GSTO1 inh – inhibitors of recombinant GSTO1, primary screen, counter-screen for RBBP9 inhibitor project, biochemical, fluorescence polarization; Glutathione S-transferase omega-1 (Homo sapiens), P78417; activity-based probe fluorescence polarization; inhibition, % at 5.96 µM; 300,000 tested, 1.1% active; AID 1974, 2009;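 active = inhibition above the campaign mean inhibition plus 3 SD, cut at about 35% in these data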
PAD4 FP inh – human PAD4 inhibitors, primary screen, biochemical, fluorescence polarization, 1536-well format; Protein-arginine deiminase type-4 (Homo sapiens), Q9UM07; recombinant PAD4, RCA probe fluorescence polarization; inhibition, % at 6.36 µM; 330,000 tested, 0.41% active; AID 485272, 2010;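 active = percent inhibition above a cutoff equal to the mean of all tested compounds plus 3 SD, cut at about 15% in these data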
Target sequence (Q9UM07 whole entry, looked up): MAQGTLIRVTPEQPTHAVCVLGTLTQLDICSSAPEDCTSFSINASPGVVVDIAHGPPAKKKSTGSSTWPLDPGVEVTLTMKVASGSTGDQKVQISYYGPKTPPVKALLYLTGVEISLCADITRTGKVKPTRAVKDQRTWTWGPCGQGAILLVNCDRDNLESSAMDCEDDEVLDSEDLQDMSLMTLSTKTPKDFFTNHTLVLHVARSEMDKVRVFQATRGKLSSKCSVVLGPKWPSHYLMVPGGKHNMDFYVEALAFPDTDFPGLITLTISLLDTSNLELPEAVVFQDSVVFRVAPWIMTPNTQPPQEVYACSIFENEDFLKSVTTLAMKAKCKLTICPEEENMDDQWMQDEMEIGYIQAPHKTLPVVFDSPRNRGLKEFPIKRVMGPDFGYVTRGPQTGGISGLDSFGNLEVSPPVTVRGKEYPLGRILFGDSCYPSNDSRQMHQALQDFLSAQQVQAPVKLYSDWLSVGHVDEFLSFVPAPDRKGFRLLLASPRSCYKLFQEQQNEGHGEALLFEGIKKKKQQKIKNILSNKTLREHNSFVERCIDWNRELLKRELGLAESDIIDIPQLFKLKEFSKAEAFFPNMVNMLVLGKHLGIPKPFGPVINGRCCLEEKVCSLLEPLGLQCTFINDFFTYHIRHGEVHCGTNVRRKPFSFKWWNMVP
Rin1-Abl PPI inh – inhibitors of Rin1-Abl protein binding, primary screen, biochemical, TR-FRET; Tyrosine-protein kinase ABL1 (Homo sapiens) + Ras and Rab interactor 1 (Homo sapiens), …; inhibition, % at 7.35 µM; 360,000 tested, 0.4% active; in the data active = inhibition above about 5%, passing the limit was not always enough
Apaf-1 inh conf2 – Apaf-1 inhibitors, single-dose retest, confirmation, biochemical, fluorescence, DEVD-Rh110, 20 µM | shares compounds with Apaf1 inhib | reconstituted apoptosome, caspase-3 DEVD-Rh110 fluorescence | inhibition, % at 20 µM | 1,800 tested, 25% active | AID 504614, 2011;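 active = mean inhibition of at least 40% at 20 µM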
Rh110 quench – Rh110 fluorescence interference by putative Apaf-1 inhibitors, confirmation, artefact control for Apaf-1 inhibitor project, biochemical, 20 µM. shares compounds with Apaf1 inhib. 1,800 tested, under 10 active. AID 504615, 2011. quenched caspase reaction. activation (fluorescence interference), % at 20 µM;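 active = signal rise of 40% or more at 20 µM, treated as a fluorescence artifact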
Fluor interf inh – fluorescence interference of Apaf-1 inhibitor hits, dose response, artefact control for Apaf-1 inhibitor project | shares compounds with Apaf1 inhib | fluorescence interference counterscreen, Apaf-1 assay format | IC50, µM | 460 tested, under 10 active; call rule not given here
Hits are given with their value; ! = not active in a repeat. Shown are actives, neighbours in structure and some others; about 2.2% of the full set was active somewhere.

Results for COc1ccc(C(CNC(=O)C2CC(=O)N(Cc3ccccc3)C2)N2CCCC2)cc1 (configuration not stated) ?
UBC13 inh: inactive; Apaf1 inhib: 61; PAD4 FP inh: inactive; Rin1-Abl PPI inh: inactive; Apaf-1 inh conf2: inactive; Rh110 quench: inactive

How did CCN1CCN(S(=O)(=O)c2ccc(Cl)c(C(=O)N(C)Cc3cccc(Cl)c3Cl)c2)CC1 do in these assays?
UBC13 inh: inactive; Apaf1 inhib: 43; GSTO1 inh: inactive; PAD4 FP inh: inactive; Rin1-Abl PPI inh: inactive; Apaf-1 inh conf2: inactive; Rh110 quench: inactive

How did CC1CN(Cc2csc(-c3ccc(Cl)cc3)n2)CC(C)O1 (configuration not stated) do in these assays?
UBC13 inh: inactive; UBC9 SUMO inh: inactive; Apaf1 inhib: inactive; GSTO1 inh: inactive; PAD4 FP inh: inactive; Rin1-Abl PPI inh: inactive

What do the screens show for `CCN1CCN(S(=O)(=O)c2ccc(Cl)c(C(=O)N(C)Cc3ccccc3)c2)CC1`?
UBC13 inh: inactive; Apaf1 inhib: inactive; PAD4 FP inh: inactive; Rin1-Abl PPI inh: inactive

How did CCCCN(CC)c1nc(N)c2c(N)nc(OCC)cc2c1C#N do in these assays?
UBC13 inh: inactive; UBC9 SUMO inh: inactive; Apaf1 inhib: 97.8; GSTO1 inh: inactive; PAD4 FP inh: inactive; Rin1-Abl PPI inh: inactive; Apaf-1 inh conf2: inactive; Rh110 quench: inactive

Results for COc1cc2c(C#N)c(N3CCCC3)nc(N)c2c(N)n1 ?
UBC13 inh: inactive; Apaf1 inhib: 83.8; GSTO1 inh: inactive; PAD4 FP inh: inactive; Rin1-Abl PPI inh: inactive; Apaf-1 inh conf2: 49.4!; Rh110 quench: inactive

What do the screens show for `CC1(C)CC(=O)N(c2ccc(Cl)c(Cl)c2)C(=O)C1`?
UBC13 inh: inactive; UBC9 SUMO inh: inactive; Apaf1 inhib: inactive; GSTO1 inh: inactive; PAD4 FP inh: inactive; Rin1-Abl PPI inh: inactive

How did COc1ccc(-c2c(C#Cc3ccc(N(C)C)cc3)c3ccccc3n2C)cc1 do in these assays?
UBC13 inh: inactive; Apaf1 inhib: 57; PAD4 FP inh: inactive; Rin1-Abl PPI inh: inactive; Apaf-1 inh conf2: inactive; Rh110 quench: inactive

How did CCOc1ccc(NC(=O)CN(C)C(=O)c2ccc(COc3ccccc3)cc2)cc1OCC do in these assays?
UBC13 inh: inactive; Apaf1 inhib: 48; PAD4 FP inh: inactive; Rin1-Abl PPI inh: inactive; Apaf-1 inh conf2: 40; Rh110 quench: inactive; Fluor interf inh: inactive

What do the screens show for `CCCOc1ccc(/C(O)=C2/C(=O)C(=O)N(c3cc(C)on3)C2c2ccc(C(=O)OC)cc2)cc1` (configuration not stated)?
UBC13 inh: inactive; UBC9 SUMO inh: inactive; Apaf1 inhib: inactive; GSTO1 inh: inactive; PAD4 FP inh: inactive; Rin1-Abl PPI inh: inactive

What do the screens show for `CC(=O)NC1=C(NC2CCS(=O)(=O)C2)C(=O)c2ccccc2C1=O` (configuration not stated)?
UBC13 inh: inactive; UBC9 SUMO inh: inactive; Apaf1 inhib: 41; GSTO1 inh: inactive; PAD4 FP inh: inactive; Rin1-Abl PPI inh: inactive; Apaf-1 inh conf2: inactive; Rh110 quench: inactive

How did CC(C)NC(=O)N(C)C[C@H]1Oc2ccc(NC(=O)c3ccncc3)cc2C(=O)N([C@H](C)CO)C[C@@H]1C do in these assays?
UBC13 inh: inactive; Apaf1 inhib: inactive; PAD4 FP inh: inactive; Rin1-Abl PPI inh: inactive

How did Clc1cccc(CSc2nnc(-c3ccccn3)n2Cc2ccco2)c1 do in these assays?
UBC13 inh: inactive; UBC9 SUMO inh: inactive; Apaf1 inhib: 42; GSTO1 inh: inactive; PAD4 FP inh: inactive; Rin1-Abl PPI inh: inactive; Apaf-1 inh conf2: inactive; Rh110 quench: inactive

What do the screens show for `COc1ccc(NC(=O)[C@@H](NC(=O)N2C[C@H]3C[C@@H](C2)c2cccc(=O)n2C3)C(C)C)cc1OC`?
UBC13 inh: inactive; UBC9 SUMO inh: inactive; Apaf1 inhib: 62; GSTO1 inh: inactive; PAD4 FP inh: inactive; Rin1-Abl PPI inh: inactive; Apaf-1 inh conf2: inactive; Rh110 quench: inactive

Results for CC(C)OP(=O)(OC(C)C)C(Nc1ccccn1)c1ccc(F)cc1 (configuration not stated) ?
UBC13 inh: inactive; UBC9 SUMO inh: inactive; Apaf1 inhib: 55; GSTO1 inh: inactive; PAD4 FP inh: inactive; Rin1-Abl PPI inh: inactive; Apaf-1 inh conf2: inactive; Rh110 quench: inactive

What do the screens show for `COCCN(C(=O)CSc1nc(N)cc(=O)[nH]1)c1c(N)n(Cc2ccccc2)c(=O)[nH]c1=O`?
UBC13 inh: inactive; Apaf1 inhib: 45; GSTO1 inh: inactive; PAD4 FP inh: inactive; Rin1-Abl PPI inh: inactive; Apaf-1 inh conf2: inactive; Rh110 quench: inactive

Results for Cc1onc(-c2c(Cl)cccc2Cl)c1-c1nc2cc(Cl)ccc2c(=O)o1 ?
UBC9 SUMO inh: inactive; Rin1-Abl PPI inh: inactive

How did Cc1cc(C)cc(NC(=S)Nc2cccc3ccccc23)c1 do in these assays?
UBC13 inh: inactive; UBC9 SUMO inh: inactive; Apaf1 inhib: inactive; GSTO1 inh: inactive; PAD4 FP inh: inactive; Rin1-Abl PPI inh: inactive

What do the screens show for `Clc1ccccc1OCc1nn2c(-c3ccncc3)nnc2s1`?
UBC13 inh: inactive; UBC9 SUMO inh: inactive; Apaf1 inhib: 41; GSTO1 inh: inactive; PAD4 FP inh: inactive; Rin1-Abl PPI inh: inactive; Apaf-1 inh conf2: 50; Rh110 quench: inactive; Fluor interf inh: inactive

What do the screens show for `Cc1ccc(S(=O)(=O)N2C[C@H]3[C@H]4C(=O)N(c5ccccc5)C(=O)[C@H]4CC(=O)[C@H]3[C@@H]2c2ccccc2F)cc1`?
Rin1-Abl PPI inh: inactive

Results for COc1ccc(N)c2c1OCCC2=O ?
UBC13 inh: inactive; UBC9 SUMO inh: inactive; Apaf1 inhib: 87; GSTO1 inh: inactive; PAD4 FP inh: inactive; Rin1-Abl PPI inh: inactive; Apaf-1 inh conf2: inactive; Rh110 quench: inactive

How did CN(C)CCN(C(=O)c1cccc2ccccc12)c1nc2cc3c(cc2s1)OCO3 do in these assays?
UBC13 inh: inactive; UBC9 SUMO inh: inactive; Apaf1 inhib: 52; GSTO1 inh: inactive; PAD4 FP inh: inactive; Rin1-Abl PPI inh: inactive; Apaf-1 inh conf2: inactive; Rh110 quench: inactive

Results for CCN(C(=S)Nc1cccnc1)c1cccc2ccccc12 ?
UBC13 inh: inactive; UBC9 SUMO inh: 100; Apaf1 inhib: 85; GSTO1 inh: inactive; PAD4 FP inh: inactive; Rin1-Abl PPI inh: inactive; Apaf-1 inh conf2: inactive; Rh110 quench: inactive

How did Cc1cccc(Nc2nc(-c3ccc(O)cc3O)cs2)n1 do in these assays?
UBC13 inh: inactive; UBC9 SUMO inh: inactive; Apaf1 inhib: inactive; GSTO1 inh: inactive; PAD4 FP inh: inactive; Rin1-Abl PPI inh: inactive

Results for Cc1ccc(NC(=O)CCNC(=O)c2ccc(Br)cc2)cc1S(=O)(=O)N1CCCCCC1 ?
UBC13 inh: inactive; Apaf1 inhib: inactive; GSTO1 inh: inactive; PAD4 FP inh: inactive; Rin1-Abl PPI inh: inactive
